Measured values taken from ChEMBL document CHEMBL1629544, “Inhibitors of strand transfer that prevent integration and inhibit human T-cell leukemia virus type 1 early replication” (Antimicrob Agents Chemother, 2008).
Active and inactive are the calls of the source. No cut-off for these calls is given here.

Legend:
[1] = tested on: Human T-cell leukemia virus type I; assay: Antiviral activity against HTLV-1 infected in PBMC cells cocultured with irradiated HTLV-1 positive MT2 cells assessed as decrease in […] load by RT-PCR; type: functional, organism-based
Outline: (§1)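 Donor PBMCs were cocultured 5:1 with 60 Gy-irradiated MT2 cells plus IL-2, with compound (DMSO) at 0, 50 or 100 μM, redosed at half concentration on days 4, 7 and 10. DNA was extracted on day 7. Real-time quantitative PCR for tax with albumin normalization used 250 ng DNA per reaction, in triplicate. The untreated load was set to 100 units.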

[2] = tested on: PBMC; assay: Growth inhibition of human PBMC cells cocultured with irradiated HTLV-1 positive MT2 cells at 250 uM after 21 days; type: functional, cell-based
Outline: (§2)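 PBMCs from HTLV-1-seronegative donors (Ficoll separation) were cocultured 5:1 with 60 Gy-irradiated HTLV-1-positive MT2 cells in RPMI 1640 with 100 U/ml IL-2. Compounds in DMSO were added at onset at final 0, 50, 100 or 250 μM, then at half the initial concentration on days 4, 7 and 10. Cells were counted on days 7, 14 and 21.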

[3] = tested on: PBMC; assay: Growth inhibition of human PBMC cells cocultured with irradiated HTLV-1 positive MT2 cells at 50 uM after 7 days; type: functional, cell-based; outline: as §2
[4] = tested on: PBMC; assay: Growth inhibition of human PBMC cells cocultured with irradiated HTLV-1 positive MT2 cells at 250 uM after 14 days; type: functional, cell-based; outline: as §2
[5] = tested on: PBMC; assay: Growth inhibition of human PBMC cells cocultured with irradiated HTLV-1 positive MT2 cells at 50 uM after 21 days; type: functional, cell-based; outline: as §2
[6] = tested on: PBMC; assay: Growth inhibition of human PBMC cells cocultured with irradiated HTLV-1 positive MT2 cells at 50 uM after 14 days; type: functional, cell-based; outline: as §2
[7] = tested on: PBMC; assay: Growth inhibition of human PBMC cells cocultured with irradiated HTLV-1 positive MT2 cells at 100 uM after 14 days; type: functional, cell-based; outline: as §2
[8] = tested on: PBMC; assay: Growth inhibition of human PBMC cells cocultured with irradiated HTLV-1 positive MT2 cells at 100 uM after 21 days; type: functional, cell-based; outline: as §2
[9] = tested on: PBMC; assay: Growth inhibition of human PBMC cells cocultured with irradiated HTLV-1 positive MT2 cells at 250 uM after 7 days; type: functional, cell-based; outline: as §2
[10] = tested on: PBMC; assay: Growth inhibition of human PBMC cells cocultured with irradiated HTLV-1 positive MT2 cells at 100 uM after 7 days; type: functional, cell-based; outline: as §2
[11] = tested on: Human T-cell leukemia virus type I; assay: Antiviral activity against HTLV-1 infected in PBMC cells cocultured with irradiated HTLV-1 positive MT2 cells assessed as decrease in […] load 100 uM after 7 days by RT-PCR; type: functional, organism-based; outline: as §1
[12] = tested on: Human T-cell leukemia virus type I; assay: Antiviral activity against HTLV-1 infected in PBMC cells cocultured with irradiated HTLV-1 positive MT2 cells assessed as decrease in […] load at 50 uM after 7 days by RT-PCR; type: functional, organism-based; outline: as §1
[13] = tested on: PBMC; assay: Inhibition of HTLV-1 integrase strand transfer activity in PBMC cells at 50 uM measured on day 21; type: cell-based; conditions: Human T-cell leukemia virus type I
[14] = Cytotoxic activity against human PBMC cells; type: cell-based
Outline: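 Fresh uninfected PBMCs were cultured with various inhibitor concentrations, including 250, 500 and 1,000 μM, in three experiments per concentration. Cell viability was measured to derive CC50.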

[15] = tested on: PBMC; assay: Inhibition of HTLV-1 integrase strand transfer activity in PBMC cells at 100 uM measured on day 21; type: cell-based; conditions: Human T-cell leukemia virus type I
[16] = tested on: Human T-cell leukemia virus type I; assay: Inhibition of HTLV-1 integrase strand transfer activity at 5 uM
Outline: (§3)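 Recombinant HTLV-1 integrase, expressed in E. coli BL21(DE3) and Ni-NTA purified. Donor was a 3′-recessed double-strand 54-bp HTLV-1 3′ LTR with synthetic target DNA, 1 pmol each oligonucleotide. Buffer: 25 mM HEPES pH 7.4, 10 mM β-mercaptoethanol, 10% glycerol, 7.5 mM MnCl₂. Incubated 60 min at 37°C. Products quantified by fluorescent PCR peak intensity, in triplicate; approximate IC50 by linear regression.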

[17] = Inhibition of HTLV-1 integrase strand transfer activity; parameters: species or system Human T-cell leukemia virus type I; outline: as §3
[18] = tested on: Human T-cell leukemia virus type I; assay: Inhibition of HTLV-1 integrase strand transfer activity at 10 uM; outline: as §3
[19] = tested on: Human T-cell leukemia virus type I; assay: Inhibition of HTLV-1 integrase strand transfer activity at 2 uM; outline: as §3

Compound | Activity [1] | inhibition [2] | inhibition [3] | inhibition [4] | inhibition [5] | inhibition [6] | inhibition [7] | inhibition [8] | inhibition [9] | inhibition [10] | Activity [11] | Activity [12] | inhibition [13] | CC50 [14] [µM] | inhibition [15] | inhibition [16] | IC50 [17] [µM] | inhibition [18] | inhibition [19]
O=C(O)c1ccc2ccc(/C=C/c3ccc(O)c(O)c3)nc2c1O | Active | Active | Active | Active | Active | Active | Active | Active | Active | Active | Active | Active |  |  |  |  |  |  | 
O=C(O)C(=O)CC(=O)c1cccn1Cc1ccc(F)cc1 |  | Active | Active | Active | Active | Active | Active | Active | Active | Active |  |  | Active | 520 | Active |  |  |  | 
COc1cc(/C=C/c2ccc3ccc(C(=O)O)c(O)c3n2)cc(O)c1O |  | Active | Active | Active | Active | Active | Active | Active | Active | Active |  |  |  |  |  | Active | 5.2 | Active | Active
O=C(O)C(=O)CC(=O)c1cccc(Cc2ccccc2)c1 | Active | Active | Active | Active | Active | Active | Active | Active | Active | Active | Active | Active |  | 220 |  |  |  |  | 
O=C(O)c1ccc2ccc(/C=C/c3cc(O)c(O)c(O)c3)nc2c1O |  |  |  |  |  |  |  |  |  |  |  |  |  | 10.7 |  |  |  |  | 
COc1cc(/C=C/c2ccc3ccc(C(=O)O)c(O)c3n2)cc(OC)c1O |  | Active | Active | Active | Active | Active | Active | Active | Active | Active |  |  |  |  |  | Active | 7.2 | Active | Active
